# S1P4 agonist: S1P4 receptor agonists, primary screen, cell-based; hit rate 0.35% among 220,000; S1P4-expressing cell line, agonist reporter assay; activation, % at 4.98 µM; Sphingosine 1-phosphate receptor 4 (Homo sapiens), O95977; AID 1509, 2009; in the data active means activation above about 11%;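 further: 0% = DMSO vehicle and 100% = reference agonist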
# Target sequence (O95977 whole entry, looked up): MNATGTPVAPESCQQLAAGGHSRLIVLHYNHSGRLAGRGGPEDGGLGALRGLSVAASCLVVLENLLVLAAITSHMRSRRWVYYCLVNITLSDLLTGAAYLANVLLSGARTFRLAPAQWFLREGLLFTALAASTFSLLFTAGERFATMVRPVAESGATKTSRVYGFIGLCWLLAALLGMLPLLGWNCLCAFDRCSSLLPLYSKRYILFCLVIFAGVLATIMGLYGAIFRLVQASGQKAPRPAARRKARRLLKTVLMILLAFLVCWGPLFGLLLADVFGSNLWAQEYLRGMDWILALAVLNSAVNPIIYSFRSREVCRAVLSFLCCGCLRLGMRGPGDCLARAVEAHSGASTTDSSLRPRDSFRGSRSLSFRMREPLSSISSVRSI
# MDM2 E3 inh: MDM2-luciferase reporter signal enhancers, primary screen, MDM2 E3 ligase inhibitor project, cell-based, luminescence, 1536-well. E3 ubiquitin-protein ligase Mdm2 (Homo sapiens), Q00987. cell-based MDM2 ubiquitination luciferase reporter, 2 h; 0 = plate control, 100 = twice control, blank-subtracted. signal enhancement, % at 5 µM. hit rate 0.11% among 210,000;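 active means signal enhancement of 30% or more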;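 further: luminescence tracks abundance of the self-degrading MDM2-luciferase fusion protein; higher signal means inhibition of MDM2 E3 ligase activity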
#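 Assay system: mammalian cells stably expressing self-ubiquitinating, self-degrading MDM2 E3–luciferase fusion. Quantity: 2000 cells in each well. Medium: DMEM culture medium. Compound dosing: single-point 5 µM. Timing: cell settling 4 h, compound treatment 2 h, both 37 °C. Technique: luciferase luminescence. Read-out basis: percent signal gain over controls, blank-subtracted. Benchmarks: plate controls and plate blanks.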
# S1P4 antagonist: S1P4 receptor antagonists, primary screen, cell-based. Sphingosine 1-phosphate receptor 4 (Homo sapiens), O95977. hit rate 0.26% among 220,000. S1P4-expressing cells, antagonist mode, reporter read-out. inhibition, % at 4.98 µM; in the data active means inhibition above about 29%;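 further: 0% = wells stimulated with agonist and 100% = vehicle wells without agonist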
# L major viab: Leishmania major promastigote growth inhibition, primary screen | Leishmania major promastigotes, resazurin fluorescence viability | inhibition, % at 10 µM | hit rate 9% among 200,000; in the data active means inhibition above about 50%;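 further: promastigotes grown with compound for 44 hours at 28 °C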
# S1P3 antag: S1P3 receptor antagonists, primary screen, cell-based | hit rate 0.27% among 170,000 | CHO S1P3 NFAT-BLA reporter, FRET fluorescence, antagonist mode | Sphingosine 1-phosphate receptor 3 (Homo sapiens), Q99500 | inhibition, % at 4.98 µM;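 active means inhibition above the plate cutoff, the mean inhibition of test wells on that plate plus 3 SD, cut at about 28% in these data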;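 further: cells challenged with S1P at its EC80 of 0.8 µM; blue over green emission ratio from cleaved BLA substrate after 4 h stimulation; 0% = S1P-stimulated wells and 100% = unstimulated DMSO-only wells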
# * = called active by the depositor; . = no result given. Shown is part of a subset that was picked to be rich in hits.
SMILES,S1P4 agonist,MDM2 E3 inh,S1P4 antagonist,L major viab,S1P3 antag
CCO[C@@H]1OC(C(N)=O)=C[C@H](c2ccc3c(c2)OCO3)[C@H]1CCCO,-1,.,6,-2,-10
CCOc1ccccc1Oc1c(C)oc2c(CN3CCN(C)CC3)c(O)ccc2c1=O,-1,-3,-6,75*,-8
Cc1ccc(CN=c2c([N+](=O)[O-])nn(-c3cccc(C)c3)n2O)cc1,0,-7,-19,20,-11
CCOC(=O)C1C(=O)NC(c2ccccc2)=NC1c1ccc(Br)cc1 (stereo not given),-3,-6,6,17,-12
O=C(Nc1ccccc1)n1ccc(-c2ccc(-n3ccnc3)cc2)n1,2,6,-15,-3,-13
COC(=O)Cc1c(C)c2ccc(OCC(C)=O)c(C)c2oc1=O,3,4,-18,1,9
COc1ccc(S(=O)(=O)N2CCCN(CCC(=O)Nc3cccc(C(F)(F)F)c3)CC2)cc1,-2,-6,4,100*,31
Cc1ccc(SCCNS(=O)(=O)c2ccc(F)cc2)cc1,3,-18,-1,53*,1
CC1(C)CC(=O)C(C=NCCN2CCN(C3CC(=O)N(c4ccc(Br)cc4)C3=O)CC2)=C(O)C1 (stereo not given),-1,-10,0,3,-18
Cc1ccc(-n2c(C)nnc2SCC(=O)N2CCc3ccccc3C2)cc1,1,-12,1,-6,0
O=C(CCSc1ccc(Cl)cc1)NC12CC3CC(CC(C3)C1)C2,0,-18,8,3,.
Cc1cccc(N2CCN(C(=O)c3cccc(N4C(=O)C5CC=CC(C)C5C4=O)c3)CC2)c1C (stereo not given),-3,-8,15,7,.
O=C(c1ccccc1)c1ccc(N2CCOCC2)c(F)c1,2,-16,-2,53*,3
O=C(Nc1nc2ccccc2[nH]1)c1ccc(F)c(S(=O)(=O)N2CCOCC2)c1,-2,-9,-6,3,-27
O=C(c1cccc(OC2CCN(C3CCCC3)CC2)c1)N1CCCCCCC1,0,-47,4,89*,14
O=C(CN1CCN(C2CCCCC2)CC1)NCCC1=CCCCC1,-1,-4,-6,94*,6
Cc1cc2ccccn2c1C(=O)c1ccc(NN)c([N+](=O)[O-])c1,-2,-9,-4,-2,-2
Cc1c(C(=O)N/N=C/C(C)C)[nH]c2ccc([N+](=O)[O-])cc12,0,-9,-35,51*,-8
COC(=O)C(NC(=O)c1ccccc1)(Nc1cc(C)cc(C)n1)C(F)(F)F (stereo not given),-3,3,-2,6,.
CCOc1ccc2c(c1)C(=NNC(=O)c1ccncc1)c1cc(OCC)ccc1-2,-1,18,-21,100*,-14
O=C(COC(=O)Cc1cccc(C(F)(F)F)c1)Nc1ccc2c(c1)OCCO2,0,-10,-16,65*,-1
Cc1ccc(-c2nc3ncccc3o2)cc1NC(=O)Cc1ccc(Cl)cc1,1,.,-1,-6,9
CCN(CC)c1ccc2cc(S(=O)(=O)c3ccc(C)cc3)c(=O)oc2c1,2,-12,-10,96*,10
CCOC(=O)CNC(=S)N(CCCN1CCCCCC1)Cc1cccs1,1,4,-2,73*,-2
CCOc1ccc(S(=O)(=O)NCC2CCCO2)c2cccnc12 (stereo not given),4,2,-8,0,-5
SMILES,S1P4 agonist,MDM2 E3 inh,S1P4 antagonist,L major viab,S1P3 antag
Cc1nnc(SCc2nnc(-c3cccs3)o2)n1C1CCCCC1,2,-17,-13,-7,-8
Cc1nn(-c2ccccc2)c(Cl)c1/C=C1\SC(=S)N(C)C1=O,1,6,3,53*,-5
CCOc1ccc(/C=C/C2=Cc3c(sc(NC(=O)CSc4n[nH]c(N)n4)c3C#N)C(C)(C)C2)cc1,-1,-5,-6,100*,.
Cc1ccc(CSCC(=O)N2CCN(Cc3ccc4c(c3)OCO4)CC2)cc1,0,1,-10,59*,.
COc1ccc(Br)cc1S(=O)(=O)n1ccnc1,0,-6,-9,63*,-2
O=C(c1cc2nc(-c3ccc(F)cc3)cc(C(F)(F)F)n2n1)N1CCCCC1c1cccnc1 (stereo not given),1,-21,-16,96*,27
CCSc1nn2c(=O)c3ccccc3nc2s1,-3,-17,-5,-2,.
COc1cc(SC#N)ccc1N=Cc1c(C)[nH]n(-c2ccc(C)c(C)c2)c1=O,0,-11,-13,99*,-9
Cc1csc(NC(=O)c2nc3nc(C)cc(C)n3n2)n1,3,7,-14,77*,-16
Cc1ccc(-n2nnnc2SCC(=O)Nc2cccc(NC(=O)c3ccco3)c2)cc1C,1,-16,-1,66*,9
COc1cc(/C=C2/C(=O)NN(c3ccc(Cl)cc3)C2=O)ccc1OC(=O)c1ccco1,0,-7,3,52*,2
CC(=O)NS(=O)(=O)c1ccc(NS(=O)(=O)c2ccccc2[N+](=O)[O-])cc1,-2,-2,5,.,-5
CN1CCN(c2ccccc2NC(=O)COc2ccc(Br)cc2)CC1,0,-12,12,74*,.
CCCCC(=O)C1CCN(Cc2ccccc2)CC1,0,1,-11,67*,.
CCCCn1c(=O)[nH]c(=O)c2c1nc(-c1ccc(CC)c([N+](=O)[O-])c1)n2C,0,10,-2,84*,-5
CN1C(=O)/C(=C\c2ccco2)N=C1c1ccc(Cl)cc1Cl,1,3,-2,.,6
O=C(NC1(N2CCOCC2)CC1)c1ccc(Cl)cc1,-1,-16,-1,.,0
O=C(NCC1CCCO1)C(c1ccc(F)cc1)N(CC1CCCO1)C(=O)c1ccc(-c2ccccc2)[nH]1 (stereo not given),5,-2,3,18,10
CCCN(CCC)c1nc(N(CCC)CCC)[nH]c(=O)n1,2,-12,0,57*,-6
S=C(NCC1CCCO1)N1CCN(c2nc(-c3ccccc3)cs2)CC1 (stereo not given),1,-6,3,1,6
COCCNC(=O)CN(C)S(=O)(=O)c1ccc2c(c1)OCCO2,0,-21,2,0,-32
COCCNC(=O)COc1cccc2c1OC(C)(C)C2,-1,-16,-17,-10,0
CCCS(=O)(=O)N1CCN(Cc2ccccc2OCC)CC1,0,-9,-10,-4,18
CCCCNC(=O)[C@H](CSCc1ccccc1)N1Cc2ccccc2C1=O,3,.,0,0,-3
CCN(CC)S(=O)(=O)c1ccc2oc(C(=O)N3CCCCCC3)c(C)c2c1,-1,-1,-10,6,.
O=c1c(CN2CCN(Cc3ccccc3)CC2)coc2ccc(Cl)cc12,4,-7,-42,76*,-19
C=C(C)c1cccc(C(C)(C)NC(=O)Nc2ncccn2)c1,-2,-11,-34,33,-17
